According to ChEMBL document CHEMBL1128243, “Three-dimensional quantitative structure-activity relationships of sulfonamide endothelin inhibitors” (J Med Chem, 1995):
pIC50: −log10 of the molar value.

target: T1, Endothelin-1 receptor (Rattus norvegicus, UniProt P26684); assay: Inhibition of [125I]endothelin-l binding to endothelin A receptor of rat thoracic aorta smooth muscle cells; format: tissue-based
T1 sequence (P26684 whole entry): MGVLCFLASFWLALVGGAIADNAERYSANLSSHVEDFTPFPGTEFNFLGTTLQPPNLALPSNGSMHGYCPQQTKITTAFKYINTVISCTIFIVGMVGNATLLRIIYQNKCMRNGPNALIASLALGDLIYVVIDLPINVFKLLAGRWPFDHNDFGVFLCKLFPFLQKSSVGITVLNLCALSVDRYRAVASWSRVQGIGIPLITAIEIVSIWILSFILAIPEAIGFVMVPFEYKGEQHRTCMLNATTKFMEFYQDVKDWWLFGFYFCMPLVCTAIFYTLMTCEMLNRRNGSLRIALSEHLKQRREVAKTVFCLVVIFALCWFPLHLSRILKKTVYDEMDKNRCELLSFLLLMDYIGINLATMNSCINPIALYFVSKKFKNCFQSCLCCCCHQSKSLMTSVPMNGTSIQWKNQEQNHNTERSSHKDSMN
Procedure, shortened: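 Membranes from A10 rat thoracic aorta smooth muscle cells (cultured, trypsin-detached, stored at -70 °C, then thawed, homogenized and centrifuged to a membrane pellet). Samples filtered through glass fiber filters and washed, then filter-retained radioactivity counted.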

Row | pIC50 | SMILES
1 | 4.62 | Cc1noc(NS(=O)(=O)c2ccc3c(N)cccc3c2)c1C
2 | 7.82 | Cc1onc(NS(=O)(=O)c2cccc3c(N(C)C)cccc23)c1C
3 | 4.56 | CC(=O)Nc1cccc2ccc(S(=O)(=O)Nc3onc(C)c3C)cc12
4 | 5.84 | Cc1noc(NS(=O)(=O)c2cccc3ccc(N)cc23)c1C
5 | 5.47 | CC(=O)Nc1ccc(S(=O)(=O)Nc2onc(C)c2C)c2ccccc12
6 | 5.51 | Cc1noc(NS(=O)(=O)c2cccc3ccccc23)c1C
7 | 6.08 | Cc1noc(NS(=O)(=O)c2cccc3cc(N(C)C)ccc23)c1C
8 | 5.89 | CC(=O)Nc1ccc2c(S(=O)(=O)Nc3onc(C)c3C)cccc2c1
9 | 4.28 | Cc1cc(NS(=O)(=O)c2ccc(O)cc2)no1
10 | 5.00 | Cc1noc(NS(=O)(=O)c2ccc3ccc(N)cc3c2)c1C
11 | 5.62 | Cc1noc(NS(=O)(=O)c2cccc3cc(N)ccc23)c1C
12 | 5.85 | Cc1noc(NS(=O)(=O)c2ccc3ccc(N(C)C)cc3c2)c1C
13 | 8.40 | Cc1noc(NS(=O)(=O)c2cccc3c(N(C)C(C)C)cccc23)c1C
14 | 5.01 | Cc1noc(NS(=O)(=O)c2ccc3cccc(N)c3c2)c1C
15 | 5.46 | Cc1noc(NS(=O)(=O)c2ccc(N)c3ccccc23)c1C
16 | 5.89 | Cc1noc(NS(=O)(=O)c2cccc(N)c2)c1C
17 | 5.25 | Cc1noc(NS(=O)(=O)c2cccc3ccc(N(C)C)cc23)c1C
18 | 4.38 | CC(=O)Nc1ccc2ccc(S(=O)(=O)Nc3onc(C)c3C)cc2c1
19 | 4.50 | Cc1noc(NS(=O)(=O)c2ccc3cccc(N(C)C)c3c2)c1C
20 | 6.22 | Cc1noc(NS(=O)(=O)c2ccc3cc(N)ccc3c2)c1C
21 | 5.30 | CCNc1ccc(S(=O)(=O)Nc2onc(C)c2C)cc1
22 | 4.08 | Cc1noc(NS(=O)(=O)c2ccc(N(C)C)cc2)c1C
23 | 7.80 | CC(=O)Nc1cccc2c(S(=O)(=O)Nc3noc(C)c3C)cccc12
24 | 6.29 | Cc1onc(NS(=O)(=O)c2ccc(N)cc2)c1Br
25 | 8.30 | Cc1noc(NS(=O)(=O)c2cccc3c(NC(C)C)cccc23)c1C
26 | 5.42 | CC(=O)Nc1ccc2cc(S(=O)(=O)Nc3onc(C)c3C)ccc2c1
27 | 7.82 | Cc1noc(NS(=O)(=O)c2cccc3c(N(C)C)cccc23)c1C [BMS-182874]
28 | 6.59 | Cc1onc(NS(=O)(=O)c2ccc(N)cc2)c1C [SULFATROXAZOLE]
